In brackets after ≈: the same amount, converted by molar mass.
Tests used:
[1] = In vivo modulation of gamma secretase in transgenic J20 mouse overexpressing human APP assessed as reduction in plasma amyloid beta38 level at 25 mg/kg, po administered via gavage for 3 consecutive days and measured after 4 hrs post last dose on day 3 by meso scale discovery relative to control; format: functional; parameters: scale not given: the % may be the effect or the level left; details: time 3 day
Procedure, shortened: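 Female J20 mice, 5–6 months old (n=5/dose), dosed orally at 25, 50 or 100 mg/kg or with vehicle (5% NMP/95% PEG300) for 3 consecutive days. Plasma was taken 4 h after the final dose. Aβ38/40/42 measured by Meso Scale multiplex immunoassay, with % reduction relative to vehicle. Mean ± SEM, ANOVA.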

[2] = Kinetic aqueous solubility of the compound in pH 7.4 PBS buffer by UV/Visible absorbance analysis; format: physicochemical; details: read-out: Kinetic_solubility
Procedure, shortened: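 Kinetic solubility determined in PBS at pH 7.4 by UV/Vis absorbance, reported in μM.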

[3] = target: Gamma-secretase; experiment: Modulation of gamma secretase in human SH-SY5Y cells overexpressing wild type APP751 assessed as inhibition of amyloid beta (35 to 42 residues) formation incubated for overnight by ELISA; format: cell-based
Procedure, shortened: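 SHSY5Y-APP751 cells plated at 75K/well and incubated overnight at 37 °C, then treated 24 h over 10 concentrations ([…]–10 μM, 1:3.16 steps, in duplicate). Medium Aβ42 measured by sandwich ELISA (Aβ35–42 capture, AP-conjugated Aβ1–12 detection, CDP-Star luminescence) against an Aβ42 standard curve.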

[4] = Metabolic stability in rat liver microsomes assessed as parent compound remaining at 1 uM incubated for 30 mins; format: ADME, Microsome; details: 0.5 h
Procedure, shortened: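 Test compound at 1 μM incubated 30 min with human, rat or mouse liver microsomes (1 mg/mL); parent remaining expressed as %.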

[5] = target: Cytochrome P450 2C9 (Homo sapiens, UniProt P11712); experiment: Inhibition of recombinant CYP2C9 (unknown origin) by fluorescence-based assay; format: ADME
Procedure, shortened: (§1)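 Recombinant CYP isoforms (five tested) screened for inhibition in fluorescence-based assays; IC50 in μM.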

[6] = target: Cytochrome P450 2C19 (Homo sapiens, UniProt P33261); experiment: Inhibition of recombinant CYP2C19 (unknown origin) by fluorescence-based assay; format: ADME; procedure, shortened: as §1
[7] = target: Cytochrome P450 2D6 (Homo sapiens, UniProt P10635); experiment: Inhibition of recombinant CYP2D6 (unknown origin) by fluorescence-based assay; format: ADME; procedure, shortened: as §1
[8] = Cmax in CD-1 mouse at 1 mg/kg, iv administered as single dose measured up to 24 hrs; format: ADME, organism-based; parameters: route intravenous, dose 1 mg/kg, time <=24; details: in vivo
Procedure, shortened: (§2)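 Male CD-1 mice, 6–8 weeks old, single dose by tail vein (1 mg/kg, 3% NMP/45% PEG300/12% ethanol/40% water) or oral gavage (5 mg/kg, 5% NMP/95% PEG300). Retro-orbital plasma sampled 0.083 (iv only) to 24 h, n=3/timepoint, and analysed by HPLC/MS/MS. Non-compartmental analysis. Half-life taken from the terminal phase using ≥3 non-zero points after Tmax.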

[9] = Tmax in CD-1 mouse at 1 mg/kg, iv administered as single dose measured up to 24 hrs; format: ADME, organism-based; details: in vivo
Procedure, shortened: (§3)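 Male CD-1 mice, 6–8 weeks old, single tail-vein dose in 3% NMP/45% PEG300/12% ethanol/40% sterile water. Retro-orbital plasma (K3EDTA) taken at 0.083, 0.25, 0.5, 1, 2, 4, 8 and 24 h, n=3/timepoint, analysed by HPLC/MS/MS. Non-compartmental analysis (Model 201, uniform weighting); Tmax read directly from the data.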

[10] = AUC infinity in CD-1 mouse at 1 mg/kg, iv administered as single dose measured up to 24 hrs; format: ADME, organism-based; parameters: route intravenous, dose 1 mg/kg, time <=24; details: in vivo; procedure, shortened: as §2
[11] = Volume of distribution at steady state in CD-1 mouse at 1 mg/kg, iv administered as single dose measured up to 24 hrs; format: ADME, organism-based; details: in vivo; procedure, shortened: as §3
[12] = Cmax in CD-1 mouse at 5 mg/kg, po administered as single dose measured up to 24 hrs; format: ADME, organism-based; parameters: route oral, dose 5 mg/kg, time <=24; details: in vivo; procedure, shortened: as §2
[13] = Apparent permeability from apical to basolateral membrane in MDCK-MDR1 cells; format: ADME, cell-based, Canis lupus familiaris; details: dog
Procedure, shortened: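 Apical-to-basolateral apparent permeability (×10⁻⁶ cm/s) measured across MDR1-MDCK cell monolayers.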

[14] = In vivo modulation of gamma secretase in transgenic J20 mouse overexpressing human APP assessed as reduction in plasma amyloid beta42 level at 100 mg/kg, po administered via gavage for 3 consecutive days and measured after 4 hrs post last dose on day 3 by meso scale discovery relative to control; format: functional; parameters: scale not given: the % may be the effect or the level left; details: time 3 day
Procedure, shortened: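 Female J20 mice, 5–6 months old (n=5/dose), given vehicle (5% NMP/95% PEG300) or test article at 25, 50 or 100 mg/kg by oral gavage daily for 3 days. Sacrificed 4 h after final dose; plasma Aβ38/40/42 quantified by Meso Scale multiplex (SECTOR Imager 6000). Percent reduction versus vehicle; mean ± SEM, ANOVA.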

[15] = Drug level in plasma of transgenic J20 mouse overexpressing human APP at 25 mg/kg, po administered via gavage for 3 consecutive days and measured after 4 hrs post last dose on day 3 by HPLC-MS/MS analysis; format: ADME, organism-based; details: time 3 day
Procedure, shortened: (§4)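 Female J20 mice, 5–6 months old, given 25, 50 or 100 mg/kg orally (5% NMP/95% PEG300) daily for 3 days, n=5/dose. Plasma and brain taken 4 h after the final dose and analysed by LC-MS/MS. LLOQ was 1 ng/mL in plasma and 5 ng/g in brain.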

[16] = Drug level in plasma of transgenic J20 mouse overexpressing human APP at 100 mg/kg, po administered via gavage for 3 consecutive days and measured after 4 hrs post last dose on day 3 by HPLC-MS/MS analysis; format: ADME, organism-based; details: time 3 day; procedure, shortened: as §4
[17] = Drug level in brain of transgenic J20 mouse overexpressing human APP at 50 mg/kg, po administered via gavage for 3 consecutive days and measured after 4 hrs post last dose on day 3 by HPLC-MS/MS analysis; format: ADME, organism-based; details: time 3 day, read-out: Ct; procedure, shortened: as §4
[18] = Drug level in brain of transgenic J20 mouse overexpressing human APP at 100 mg/kg, po administered via gavage for 3 consecutive days and measured after 4 hrs post last dose on day 3 by HPLC-MS/MS analysis; format: ADME, organism-based; details: time 3 day, read-out: Ct; procedure, shortened: as §4
[19] = Ratio of drug level in brain to plasma of transgenic J20 mouse overexpressing human APP at 25 mg/kg, po administered via gavage for 3 consecutive days and measured after 4 hrs post last dose on day 3 by HPLC-MS/MS analysis; format: ADME, organism-based; details: 72 h, time 3 day
Procedure, shortened: (§5)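 Female J20 mice, 5–6 months old (n=5/dose), dosed by oral gavage once daily for 3 days in 5% NMP/95% PEG300 vehicle. Sacrificed 4 h after the day-3 dose. Plasma and brain drug levels measured by LC-MS/MS (LLOQ 1 ng/mL plasma, 5 ng/g brain). Ratio = brain level/plasma level.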

[20] = Ratio of drug level in brain to plasma of transgenic J20 mouse overexpressing human APP at 50 mg/kg, po administered via gavage for 3 consecutive days and measured after 4 hrs post last dose on day 3 by HPLC-MS/MS analysis; format: ADME, organism-based; details: 72 h, time 3 day; procedure, shortened: as §5

Sequence of Cytochrome P450 2D6 (P10635 whole entry): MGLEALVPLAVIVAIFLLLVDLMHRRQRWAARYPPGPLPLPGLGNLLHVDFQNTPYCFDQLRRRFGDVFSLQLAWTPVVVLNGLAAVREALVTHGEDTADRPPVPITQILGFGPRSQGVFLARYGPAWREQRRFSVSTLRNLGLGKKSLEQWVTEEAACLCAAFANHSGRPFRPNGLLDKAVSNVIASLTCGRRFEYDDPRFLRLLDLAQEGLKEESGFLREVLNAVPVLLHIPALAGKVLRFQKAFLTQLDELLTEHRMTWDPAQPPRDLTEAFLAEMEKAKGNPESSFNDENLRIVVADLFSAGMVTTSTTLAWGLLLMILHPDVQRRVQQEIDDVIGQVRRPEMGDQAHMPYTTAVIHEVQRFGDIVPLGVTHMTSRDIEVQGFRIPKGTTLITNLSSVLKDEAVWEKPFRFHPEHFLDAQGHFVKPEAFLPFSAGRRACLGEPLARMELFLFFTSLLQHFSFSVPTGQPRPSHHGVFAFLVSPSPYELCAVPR
Sequence of Cytochrome P450 2C19 (P33261 whole entry): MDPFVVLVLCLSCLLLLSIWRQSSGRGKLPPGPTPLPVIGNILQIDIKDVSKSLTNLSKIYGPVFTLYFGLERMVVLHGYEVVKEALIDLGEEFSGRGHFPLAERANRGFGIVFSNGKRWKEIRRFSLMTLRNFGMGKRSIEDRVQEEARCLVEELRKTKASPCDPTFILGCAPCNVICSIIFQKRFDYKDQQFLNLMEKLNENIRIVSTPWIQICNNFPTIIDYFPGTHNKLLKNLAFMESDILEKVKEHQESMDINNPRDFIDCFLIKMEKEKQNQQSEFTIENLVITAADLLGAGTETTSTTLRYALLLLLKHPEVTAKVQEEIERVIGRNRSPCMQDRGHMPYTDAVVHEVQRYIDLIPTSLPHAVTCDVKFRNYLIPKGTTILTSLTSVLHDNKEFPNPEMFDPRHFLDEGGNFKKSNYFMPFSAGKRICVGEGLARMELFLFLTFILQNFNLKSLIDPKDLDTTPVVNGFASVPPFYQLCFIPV
Sequence of Cytochrome P450 2C9 (P11712 whole entry, canonical isoform): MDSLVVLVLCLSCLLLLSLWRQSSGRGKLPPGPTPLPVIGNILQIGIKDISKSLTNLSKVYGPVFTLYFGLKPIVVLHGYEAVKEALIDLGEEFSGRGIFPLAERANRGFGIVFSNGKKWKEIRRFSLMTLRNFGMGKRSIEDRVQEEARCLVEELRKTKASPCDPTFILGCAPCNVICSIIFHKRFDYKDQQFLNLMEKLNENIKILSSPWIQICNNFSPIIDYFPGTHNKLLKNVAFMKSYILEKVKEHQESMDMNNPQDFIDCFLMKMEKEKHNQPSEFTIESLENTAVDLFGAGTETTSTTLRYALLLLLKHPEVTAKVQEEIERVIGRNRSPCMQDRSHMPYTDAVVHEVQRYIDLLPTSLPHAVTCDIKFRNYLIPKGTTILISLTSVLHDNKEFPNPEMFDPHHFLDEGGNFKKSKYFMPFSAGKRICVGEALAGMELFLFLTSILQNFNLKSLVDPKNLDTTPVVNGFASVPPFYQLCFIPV

Row | SMILES | Activity [1] [%] | solubility kinetic [2] [µM] | IC50 [3] [µM] | Stabilty [4] [%] | IC50 [5] [µM] | IC50 [6] [µM] | IC50 [7] [µM] | Cmax [8] [ng/mL] | Tmax [9] [min] | AUC [10] [ng·h/mL] | Vdss [11] [L/kg] | Cmax [12] [ng/mL] | Papp [13] | Activity [14] [%] | concentration at 72 h [15] [ng/mL] | concentration at 72 h [16] [ng/mL] | concentration at 72 h [17] [ng/g] | concentration at 72 h [18] [ng/g] | BPR [19] | BPR [20]
1 | COc1nc(-c2csc(Nc3c4c(nn3CCF)CCCC4)n2)ccc1-n1cnc(C)c1 | 18 | 15 (≈ 6.8 µg/mL) | 0.047 | 100 | 6.8 | 4.6 | > 100 | 309 | 4.98 | 288 | 2.826 | 167 | 32.6 10^-6 cm/s | 55 | 72 | 183 | 282 | 105 | 0.53 | 0.42
2 | CCn1nc2c(c1Nc1nc(-c3ccc(-n4cnc(C)c4)c(OC)n3)cs1)CCC2 | 19 | 7.8 (≈ 3.29 µg/mL) | 0.033 | 67 | > 100 | > 100 | > 100 | 549 | 4.98 | 383 | 2.234 | 377 | 29.6 10^-6 cm/s | 76 | 86 | 726 | 83 | 337 | 0.37 | 0.38
